The record followed here is ChEMBL document CHEMBL3352690, “Synthesis and evaluation of arylpiperazines derivatives of 3,5-dioxo-(2H,4H)-1,2,4-triazine as 5-HT1AR ligands” (Bioorg Med Chem Lett, 2014).

The target of assay [1] is T1, Adrenergic receptor alpha-1 (Homo sapiens, UniProt P35348+P25100+P35368).
T1 sequence (P35348 whole entry): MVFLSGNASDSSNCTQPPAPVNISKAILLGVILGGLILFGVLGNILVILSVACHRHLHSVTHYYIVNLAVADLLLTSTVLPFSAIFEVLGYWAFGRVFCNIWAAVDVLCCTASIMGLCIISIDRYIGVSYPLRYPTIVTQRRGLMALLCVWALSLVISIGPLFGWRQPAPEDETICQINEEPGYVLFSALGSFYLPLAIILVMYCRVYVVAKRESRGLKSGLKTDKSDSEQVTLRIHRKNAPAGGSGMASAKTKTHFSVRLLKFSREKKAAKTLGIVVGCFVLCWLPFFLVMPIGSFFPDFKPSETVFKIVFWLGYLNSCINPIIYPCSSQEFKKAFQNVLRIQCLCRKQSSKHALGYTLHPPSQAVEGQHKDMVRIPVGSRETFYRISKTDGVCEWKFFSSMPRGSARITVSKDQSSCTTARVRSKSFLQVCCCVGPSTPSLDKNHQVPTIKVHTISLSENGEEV
T1 sequence (P25100 whole entry): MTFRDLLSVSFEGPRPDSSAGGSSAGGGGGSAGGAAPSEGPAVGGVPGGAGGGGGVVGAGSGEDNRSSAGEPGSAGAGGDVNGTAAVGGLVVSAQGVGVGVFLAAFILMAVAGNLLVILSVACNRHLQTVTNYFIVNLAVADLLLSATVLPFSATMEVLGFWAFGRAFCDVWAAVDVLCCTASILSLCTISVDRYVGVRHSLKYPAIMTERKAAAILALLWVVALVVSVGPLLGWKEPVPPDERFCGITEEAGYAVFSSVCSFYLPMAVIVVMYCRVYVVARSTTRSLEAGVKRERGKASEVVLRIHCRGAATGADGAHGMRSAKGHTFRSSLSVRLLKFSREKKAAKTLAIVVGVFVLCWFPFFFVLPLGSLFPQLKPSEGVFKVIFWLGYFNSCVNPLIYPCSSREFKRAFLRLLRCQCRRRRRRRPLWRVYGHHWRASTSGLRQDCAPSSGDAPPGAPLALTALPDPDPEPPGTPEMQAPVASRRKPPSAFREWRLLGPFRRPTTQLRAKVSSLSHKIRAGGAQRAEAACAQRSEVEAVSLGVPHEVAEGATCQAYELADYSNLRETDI
T1 sequence (P35368 whole entry): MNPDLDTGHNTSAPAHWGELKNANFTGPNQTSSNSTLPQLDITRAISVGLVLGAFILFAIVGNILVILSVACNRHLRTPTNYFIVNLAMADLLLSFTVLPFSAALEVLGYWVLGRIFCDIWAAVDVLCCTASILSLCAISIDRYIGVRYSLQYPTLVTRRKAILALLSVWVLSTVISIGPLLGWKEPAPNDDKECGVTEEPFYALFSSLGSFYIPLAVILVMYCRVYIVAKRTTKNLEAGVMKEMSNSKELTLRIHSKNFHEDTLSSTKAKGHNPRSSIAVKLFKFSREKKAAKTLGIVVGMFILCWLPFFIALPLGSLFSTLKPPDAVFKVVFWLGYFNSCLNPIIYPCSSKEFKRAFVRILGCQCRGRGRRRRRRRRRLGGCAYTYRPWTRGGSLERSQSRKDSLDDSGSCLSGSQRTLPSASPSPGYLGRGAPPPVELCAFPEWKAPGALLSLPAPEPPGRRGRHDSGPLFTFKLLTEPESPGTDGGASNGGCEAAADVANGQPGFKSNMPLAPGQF
Nature of the assay: Displacement of [3H]-7-methoxyprazosin from alpha1 adrenergic receptor (unknown origin) by competition binding assay. The essentials:
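Competition binding against [3H]-7-methoxyprazosin, with phentolamine as the reference compound.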
For orientation: Displacement assays read how much labelled ligand stays bound in the presence of the test substance.

Assay [2] concerns the target T2, 5-hydroxytryptamine receptor 1A (Homo sapiens, UniProt P08908).
T2 sequence (P08908 whole entry): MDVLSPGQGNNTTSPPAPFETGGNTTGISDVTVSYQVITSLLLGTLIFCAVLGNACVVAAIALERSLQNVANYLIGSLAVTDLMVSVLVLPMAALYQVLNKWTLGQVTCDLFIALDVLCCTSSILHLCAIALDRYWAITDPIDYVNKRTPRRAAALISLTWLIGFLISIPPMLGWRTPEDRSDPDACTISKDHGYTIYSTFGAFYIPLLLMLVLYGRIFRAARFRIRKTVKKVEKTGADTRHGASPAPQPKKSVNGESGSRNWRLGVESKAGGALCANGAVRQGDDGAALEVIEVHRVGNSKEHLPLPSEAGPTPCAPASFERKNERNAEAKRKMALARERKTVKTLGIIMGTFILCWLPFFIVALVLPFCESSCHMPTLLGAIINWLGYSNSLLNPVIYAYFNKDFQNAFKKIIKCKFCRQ
Kind of assay: Displacement of [3H]8-OH-DPAT from 5HT1AR (unknown origin) by competition binding assay.

Assay [3] addresses T3, 5-hydroxytryptamine receptor 1A (Homo sapiens) (UniProt P08908).
T3 sequence (whole entry): T2 sequence (P08908 whole entry)
Nature of the assay: (§1) Agonist activity at human 5HT1AR expressed in CHO cells assessed as increase in [35S]GTPgammaS binding by liquid scintillation spectrometry. The assay is classed as functional, cell-based. The essentials:
(§2)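 CHO-h5-HT1A cell membranes (30 μg) preincubated 5 min at room temperature with set concentrations of ligand in 20 mM HEPES pH 7.4, 3 mM MgCl2, 100 mM NaCl, 3 μM GDP. [35S]GTPγS (0.1 nM) then added, 60 min at room temperature. Stopped by rapid filtration through GF/B filters with three ice-cold 20 mM HEPES pH 7.4 washes. Bound radioactivity counted by liquid scintillation.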
In general terms: GTPγS resists hydrolysis and so accumulates on activated G proteins.

For assay [4], the species on record is Homo sapiens. Nature of the assay: Selectivity index, ratio of Ki for alpha1 adrenergic receptor (unknown origin) to Ki for 5HT1AR (unknown origin).
The target of assay [5] is T3, 5-hydroxytryptamine receptor 1A (Homo sapiens). Nature of the assay: Agonist activity at human 5HT1AR expressed in CHO cells assessed as increase in [35S]GTPgammaS binding by liquid scintillation spectrometry relative to untreated control. Type of assay: functional, cell-based. As to conditions: in the assay text read “relative to 5-HT” for “relative to untreated control”. The essentials:
as §2

The target of assay [6] is T2, 5-hydroxytryptamine receptor 1A. The description is as §1. The assay is classed as functional, cell-based. The essentials: as §2

In the case of `CCOc1ccccc1N1CCN(CCCCn2ncc(=O)n(C)c2=O)CC1`, the inhibition constant Ki in assay [1] was determined as 1.8 nM; in assay [2], 0.66 nM.
With `Cn1c(=O)cnn(CCCCN2CCN(c3ccc(I)cc3)CC2)c1=O`, the Ki in assay [1] was 103 nM; in assay [2] it was 58.8 nM.
With `COc1ccccc1N1CCN(CCCCn2ncc(=O)n(C)c2=O)CC1`, the Activity entry in assay [3] is “Dose-dependent effect”. The same compound displayed a Ki in assay [1] of 6.75 nM. Also, the Ratio Ki in assay [4] stood at 45.
With `Cn1c(=O)cnn(CCCCN2CCN(c3c(Br)cccc3C#N)CC2)c1=O`, the Ki in assay [1] came to 450 nM; in assay [2], 28 nM.
As for `CNc1ccccc1N1CCN(CCCCn2ncc(=O)n(C)c2=O)CC1`, the Ki worked out at 450 nM in assay [1] and 220 nM in assay [2].
Consider `Cn1c(=O)cnn(CCCCN2CCN(c3ccccc3S)CC2)c1=O`, for which the values for the Ki in assay [1] and in assay [2] were > 10000 nM and 8 nM, respectively.
With `Cn1c(=O)cnn(CCCCN2CCN(c3cccc(F)n3)CC2)c1=O`, the Emax in assay [5] is 95%. In assay [3], the Activity result is “Dose-dependent effect”. Moreover, the EC50 in assay [6] was found to be 0.2 nM. For the same compound, the Ki in assay [1] is > 10000 nM; in assay [2], 0.2 nM.
For `COc1ccc(N2CCN(CCCCn3ncc(=O)n(C)c3=O)CC2)c(OC)c1`, the inhibition constant Ki in assay [1] is > 10000 nM; in assay [2], 190 nM.
For `COc1ccccc1N1CCN(CCn2ncc(=O)n(C)c2=O)CC1` the same measures were > 10000 nM and 240 nM.
The like results for `CN(C)c1ccccc1N1CCN(CCCCn2ncc(=O)n(C)c2=O)CC1` were, in that order, 350 nM and 180 nM.
The like results for `COc1ccc2cccc(N3CCN(CCCn4ncc(=O)n(C)c4=O)CC3)c2c1` were, in that order, > 10000 nM and 175 nM.
Turning to `Cn1c(=O)cnn(CCCCN2CCN(c3ccc(F)cn3)CC2)c1=O`, the inhibitory constant (Ki) was > 10000 nM in assay [1] and 68 nM in assay [2].
For `COc1ccc2cccc(N3CCN(CCCCCn4ncc(=O)n(C)c4=O)CC3)c2c1` the same measures were > 10000 nM and 240 nM.
For `Cn1c(=O)cnn(CCCCN2CCN(c3ccccc3)CC2)c1=O`, the Emax in assay [5] amounted to 93%. For the same compound, the Activity entry in assay [3] was “Dose-dependent effect”. Moreover, the EC50 in assay [6] stood at 0.3 nM. For the same compound, the Ki in assay [1] turned out to be 64 nM; in assay [2], 2.5 nM. Moreover, the Ratio Ki in assay [4] was determined as 25.
On to `Cn1c(=O)cnn(CCCCN2CCN(c3cccc(Br)n3)CC2)c1=O`, for which the Ki in assay [1] was > 10000 nM; in assay [2], 1.4 nM.
Consider `Cn1c(=O)cnn(CCCCN2CCN(c3ccccn3)CC2)c1=O`, for which, in assay [5], the maximal effect (Emax) was 85%. In addition, the Activity result in assay [3] was “Dose-dependent effect”. Moreover, in assay [6], the EC50 came to 0.08 nM. Besides, the Ki in assay [1] is 262 nM; in assay [2] it was 1.1 nM.
On to `Cn1c(=O)cnn(CCCCN2CCN(c3ccccc3F)CC2)c1=O`, for which the Ki amounted to 9.73 nM in assay [1] and 1.89 nM in assay [2].
Consider `Cn1c(=O)cnn(CCCCN2CCN(c3ccccc3O)CC2)c1=O`, for which the Ki is > 10000 nM in assay [1] and 1.7 nM in assay [2]. In assay [4], the Ratio Ki is > 10000.
Take `Cn1c(=O)cnn(CCCCN2CCN(c3cccc(O)c3)CC2)c1=O`: the Ki in assay [1] was > 10000 nM; in assay [2] it was 2.8 nM.
For `COc1ccc(N2CCN(CCCCn3ncc(=O)n(C)c3=O)CC2)c(C#N)c1` the same measures were 380 nM and 215 nM.
Regarding `Cn1c(=O)cnn(CCCCN2CCN(c3ncccc3F)CC2)c1=O`, the maximum response (Emax) in assay [5] amounted to 80%. The Activity result in assay [3] was “Dose-dependent effect”. Besides, the EC50 in assay [6] was 0.8 nM. The results for the Ki in assay [1] and in assay [2] were > 10000 nM and 1.2 nM, respectively.
For the compound `Cn1c(=O)cnn(CCCCN2CCN(c3ccccc3C#N)CC2)c1=O`, the Ki in assay [1] is 7.3 nM; in assay [2], 0.835 nM.
For `CCOc1ccc2cccc(N3CCN(CCCCn4ncc(=O)n(C)c4=O)CC3)c2c1` the same measures were 48 nM and 2.1 nM.
Consider `Cn1c(=O)cnn(CCCCN2CCN(c3ncccn3)CC2)c1=O` [EPTAPIRONE], for which the Ki in assay [1] is > 10000 nM; in assay [2], 175 nM.
The like results for `COc1ccccc1N1CCN(CCCn2ncc(=O)n(C)c2=O)CC1` were, in that order, > 10000 nM and 180 nM.
For `Cn1c(=O)cnn(CCCN2CCN(c3ccccc3)CC2)c1=O` the same measures were > 10000 nM and 350 nM.
On to `COc1ccccc1N1CCN(CCCCCn2ncc(=O)n(C)c2=O)CC1`, for which the Ki in assay [1] is > 10000 nM; in assay [2] it was 150 nM.
For `Cn1c(=O)cnn(CCCCN2CCN(c3c(F)cccc3C#N)CC2)c1=O` the same measures were > 10000 nM and 4.8 nM.
With `Cn1c(=O)cnn(CCCCN2CCN(c3ccccc3OCCCF)CC2)c1=O`, the Ki in assay [1] was determined as 280 nM; in assay [2], 0.8 nM. Also, the Ratio Ki in assay [4] came out at 42.
As for `Cn1c(=O)cnn(CCCCN2CCN(c3cccc4ccc(O)cc34)CC2)c1=O`, the inhibition constant Ki in assay [1] is 24.5 nM; in assay [2], 0.44 nM.
For the compound `CSc1ccccc1N1CCN(CCCCn2ncc(=O)n(C)c2=O)CC1`, the Ki in assay [1] worked out at 1.8 nM; in assay [2] it was 0.46 nM.
For `Cn1c(=O)cnn(CCCN2CCN(c3ccccc3F)CC2)c1=O`, the values for the Ki in assay [1] and in assay [2] were > 10000 nM and 250 nM, respectively.
Take `COc1ccc(N2CCN(CCCCn3ncc(=O)n(C)c3=O)CC2)cc1`: the Ki in assay [1] was > 10000 nM; in assay [2], 414 nM.

For orientation: Ki means a measure of affinity in units of concentration, obtained from inhibition or displacement. A high value points to a looser hold on the target. By Emax is commonly meant the greatest response seen or fitted, relative to the assay's reference. Usually EC50 stands for the concentration needed to bring the measured effect to its halfway point.
